Assay type in all cases: functional
The species named for assay [1] is Mus musculus. Briefly: Compound was tested at a dose of 100 nmol for the skin tumor initiating activity expressed as papillomas per mouse. In outline: (§1)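 The initiator was applied topically to the shaved skin in 0.2 mL peroxide-free THF; controls received THF only. After 2 weeks, 3.4 nmol TPA in 0.2 mL acetone was given twice weekly. Papillomas were recorded weekly, with random histology. Means were compared by Student's t test.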

Assay [2] is filed under the species Mus musculus. The assay is described as follows: Compound was tested at a dose of 100 nmol for the skin tumor initiating activity expressed as percent of mice with papillomas. In outline: as §1
The species named for assay [3] is Mus musculus. Briefly: Compound was tested at a dose of 400 nmol for the skin tumor initiating activity expressed as papillomas per mouse. In outline:
as §1

For assay [4], the species on record is Mus musculus. The assay is described as follows: Compound was tested at a dose of 400 nmol for the skin tumor initiating activity expressed as percent of mice with papillomas. In outline: as §1

On to `Cc1c2ccc3c(c2c(C)c2c1ccc1ccccc12)C=C[C@H](O)[C@H]3O`, for which the Activity came to 9.9 in the assay listed under Mus musculus [1], 93% in the assay listed under Mus musculus [2], 14.7 in the assay filed under Mus musculus [3] and 100% in the assay listed under Mus musculus [4].
Turning to `O[C@H]1[C@H]2O[C@H]2c2c(ccc3cc4ccc5ccccc5c4cc23)[C@@H]1O`, the figures for the Activity in the assay listed under Mus musculus [3] and in the assay listed under Mus musculus [4] were 3.95 and 92%, respectively.
Regarding `Cc1c2ccc3ccccc3c2c(C)c2c1ccc1ccccc12`, the Activity is 8.4 in the assay filed under Mus musculus [1], 97% in the assay filed under Mus musculus [2], 17.3 in the assay filed under Mus musculus [3] and 97% in the assay filed under Mus musculus [4].
On to `O[C@H]1C=Cc2c(ccc3cc4ccc5ccccc5c4cc23)[C@@H]1O`, for which the Activity in the assay listed under Mus musculus [3] is given as 0.65; in the assay listed under Mus musculus [4], 39%.
As for `c1ccc2c(c1)ccc1cc3ccc4ccccc4c3cc12` [DIBENZO[A,J]ANTHRACENE], the results for the Activity in the assay listed under Mus musculus [3] and in the assay filed under Mus musculus [4] were 0.58 and 29%, respectively.

Values taken from ChEMBL document CHEMBL1124146, “Synthesis of the tumorigenic 3,4-dihydrodiol metabolites of dibenz[a,j]anthracene and 7,14-dimethyldibenz[a,j]anthracene” (1988).
